Key:
Format in all cases: cell-based
[1] = test system: Cellular tumor antigen p53 (Homo sapiens), P04637 [Y220C]; assay: Activation of p53 Y220C mutant in human NUGC3 cells assessed as change in IGF1R mRNA level at 60 uM after 18 hrs by RT-PCR method relative to control
Outline: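 p53 signalling qPCR array covering 84 genes. Cells were exposed for 18 h, with 0.5% DMSO in both compound and control samples. Total RNA was extracted and purified. Fold-changes were calculated by ΔΔCt using β2-microglobulin (B2M) as the housekeeping gene. Two independent biological replicates were run per cell line.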

[2] = target: Cellular tumor antigen p53 (Homo sapiens, UniProt P04637); assay: Activation of p53 in human NUGC4 cells assessed as change in NFKB1 mRNA level at 60 uM after 18 hrs by RT-PCR method relative to control; details: read-out: FC
Outline: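 p53-signalling qPCR array (84 pathway genes): cells treated 18 h in 0.5% DMSO, with DMSO-matched controls. Total RNA was extracted and fold-change quantified by the ΔΔCt method with β2-microglobulin (B2M) as housekeeping gene, normalized to the untreated sample. Two independent biological replicates per cell line.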

[3] = test system: Cellular tumor antigen p53 (Homo sapiens), P04637 [Y220C]; assay: Activation of p53 Y220C mutant in human NUGC3 cells assessed as change in RPRM mRNA level at 60 uM after 18 hrs by RT-PCR method relative to control
Outline: (§1)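 p53 signalling qPCR array covering 84 p53 pathway genes. Cells were exposed for 18 h, and compound and control wells both held 0.5% DMSO. Total RNA was extracted and purified. Fold-changes were calculated by the ΔΔCt method against the untreated sample, with β2-microglobulin (B2M) as the housekeeping gene. Each cell line was run in two independent biological replicates.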

[4] = test system: Cellular tumor antigen p53 (Homo sapiens), P04637 [Y220C]; assay: Activation of p53 Y220C mutant in human NUGC3 cells assessed as change in JUN mRNA level at 60 uM after 18 hrs by RT-PCR method relative to control; outline: as §1
[5] = test system: Cellular tumor antigen p53 (Homo sapiens), P04637 [Y220C]; assay: Activation of p53 Y220C mutant in human NUGC3 cells assessed as change in TNFRSF10D mRNA level at 60 uM after 18 hrs by RT-PCR method relative to control; outline: as §1
[6] = test system: Cellular tumor antigen p53 (Homo sapiens), P04637 [Y220C]; assay: Activation of p53 Y220C mutant in human NUGC3 cells assessed as change in TNF mRNA level at 60 uM after 18 hrs by RT-PCR method relative to control; outline: as §1
[7] = test system: Cellular tumor antigen p53 (Homo sapiens), P04637 [Y220C]; assay: Activation of p53 Y220C mutant in human NUGC3 cells assessed as change in S1AH1 mRNA level at 60 uM after 18 hrs by RT-PCR method relative to control; outline: as §1

A fold change (FC) [1] of 1.8, a fold induction at 60 µM [2] of 0.8 and a fold change (FC) [3] of 1.4 were found for `CCNC(=O)c1c(O)c(I)c(-n2cccc2)c2sc(N(CC)CC)nc12` in this work. It also gave a fold change (FC) [4] of 0.9, a fold change (FC) [5] of 1 and a fold change (FC) [6] of 5.6. It also gave a fold change (FC) [7] of 1.5.

Source: ChEMBL document CHEMBL4152234, “Aminobenzothiazole derivatives stabilize the thermolabile p53 cancer mutant Y220C and show anticancer activity in p53-Y220C cell lines” (Eur J Med Chem, 2018)
